TCR CD3 inh: inhibitors of human TCR-CD3 interaction, primary screen, biochemical, fluorescence, TAMRA-labeled TCR probe; AID 651800, 2012; inhibition, % at 9.4 µM; actives 0.37% (n = 360,000); in the data active = inhibition above about 19%;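 note: recombinant mutant TCR 2C K166C tagged with TAMRA read by polarization; 0% = receptor in buffer alone and 100% = receptor with positive control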
DDE Tn7 FP inh: inhibitors of Tn7 peptide binding to fibrin DD(E), primary screen, biochemical, fluorescence polarization, human fibrin, Tn7 probe; inhibition, % at 8.3 µM; FP displacement of FITC-Tn7 peptide from fibrin DD(E); 0% = median of compound wells per plate; actives 0.13% (n = 370,000); AID 720508, 2013;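 active = inhibition above the mean of compounds falling within the control limits plus 3 SD of them, cut at about 14% in these data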;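 note: 0% = plate median of compound wells and 100% = 10 µM Aha-Tn7 peptide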
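Assay system: Human clot-derived fibrin DD(E) complex | Buffer or medium: Tris/NaCl/CaCl2 buffer, pH 7.8 | Repeats: One replicate per compound | Benchmarks: Aha-Tn7 high control | Measure: % inhibition scaled between sample-field median and high-control FP | Schedule: 10 min plus 3 h, room temperature | Signal: Fluorescence polarization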
HTRA1 inh: HTRA1 serine protease inhibitors, primary screen, biochemical, fluorescence polarization, HTS; actives 0.5% (n = 340,000); inhibition, % at 5.96 µM; recombinant HTRA1, FP-rhodamine activity-based probe; in the data active = inhibition above about 36%;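 note: 0% = enzyme with DMSO and 100% = wells lacking enzyme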
SIAE inh: human SIAE inhibitors, primary screen, biochemical, fluorescence polarization, FP-Rh probe, 1536-well HTS; Sialate O-acetylesterase (Homo sapiens), Q9HAT2; SIAE FP-Rh probe binding; inhibition, % at 9.66 µM; actives 0.69% (n = 370,000); AID 1053197, 2014;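 active = inhibition above a cutoff: mean of compounds within the control limits plus 3 SD of those, cut at about 17% in these data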;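 note: 0% = plate median of compound wells and 100% = probe without SIAE protein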
Target sequence (Q9HAT2 whole entry, looked up): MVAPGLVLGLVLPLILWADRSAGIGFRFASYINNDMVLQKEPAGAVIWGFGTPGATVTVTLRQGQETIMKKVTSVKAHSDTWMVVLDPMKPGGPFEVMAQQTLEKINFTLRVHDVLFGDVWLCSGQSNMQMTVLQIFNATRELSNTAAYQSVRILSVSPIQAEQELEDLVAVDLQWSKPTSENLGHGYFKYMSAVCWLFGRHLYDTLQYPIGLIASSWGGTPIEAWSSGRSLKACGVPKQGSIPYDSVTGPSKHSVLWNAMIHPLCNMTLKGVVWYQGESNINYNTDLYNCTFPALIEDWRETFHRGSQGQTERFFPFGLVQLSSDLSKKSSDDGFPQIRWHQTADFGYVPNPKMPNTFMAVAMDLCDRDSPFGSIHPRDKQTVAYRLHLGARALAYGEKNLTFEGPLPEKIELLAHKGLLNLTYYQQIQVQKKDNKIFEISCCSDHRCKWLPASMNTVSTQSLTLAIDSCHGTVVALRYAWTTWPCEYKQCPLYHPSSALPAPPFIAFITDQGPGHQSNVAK
Tn6 DDE FP: inhibitors of Tn6 peptide binding to fibrin DD(E), primary screen, biochemical, fluorescence polarization, human fibrin, Tn6 probe | Fibrinogen beta chain (Homo sapiens), P02675 | Fibrin DD(E) TRITC-Tn6 fluorescence polarization displacement | inhibition, % at 8.3 µM | actives 0.21% (n = 370,000) | AID 720509, 2013;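 active = inhibition above a per-campaign cutoff: mean of compounds within control limits plus 3 SD, cut at about 15% in these data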;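 note: 0% = median of all compound wells on the plate and 100% = blocking peptide control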
ABHD4 inh: ABHD4 inhibitors, primary screen, biochemical, fluorescence polarization, mouse. purified mABHD4, FP-Rh probe fluorescence polarization. (Lyso)-N-acylphosphatidylethanolamine lipase (Mus musculus), Q8VD66. actives 0.54% (n = 370,000). inhibition, % at 8.92 µM;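 active = inhibition exceeding the mean over every tested compound plus 3 SD, cut at about 30% in these data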;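 note: 0% = plate median of compound wells and 100% = S159A mutant with DMSO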
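Material: mouse ABHD4 enzyme, wild type; Benchmarks: S159A mutant high control, sample median low control; Buffer or medium: HEPES pH 7.0, NaCl, Pluronic buffer; Signal: fluorescence polarization; Read-out: percent inhibition of probe binding, normalized to plate controls; Timing: pre-incubation 45 min, probe exposure 60 min, at 25 °C; Dosing: 8.92 µM, single dose.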
DDE Tn7 confirm: inhibitors of Tn7 peptide binding to fibrin DD(E), confirmation, biochemical, fluorescence polarization, human fibrin, Tn7 probe. shares compounds with DDE Tn7 FP inh. FP displacement of TRITC-Tn7 peptide from DD(E); 0% set at plate's compound-well median. inhibition, % at 8.3 µM. actives 5% (n = 460);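 active = inhibition above the campaign cutoff, the mean of compounds within control limits plus 3 SD, cut at about 14% in these data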;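 note: 100% = median FP of high control wells holding Aha-Tn7 inhibitor peptide; displacers lower polarization since freed probe rises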
Tn7 DDE ctr: counter-screen for inhibitors of Tn7 peptide binding to fibrin DD(E). actives 3% (n = 460). TRITC-Tn7 probe displacement, fluorescence polarization. AID 720633. shares compounds with DDE Tn7 FP inh. inhibition, % at 8.3 µM;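 active = inhibition above the cutoff, the mean of compounds lying between the control bounds plus 3 SD of those compounds, cut at about 17% in these data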;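 note: 0% = median of compound sample wells and 100% = excess unlabeled Aha-Tn7 peptide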
DDE Tn6 FP ctr: counter-screen hit for Tn6 peptide-fibrin DD(E) binding disruption; TRITC-Tn6 fluorescence polarization displacement; 0% = median of compound wells, not DMSO; actives 2% (n = 680); AID 720621; shares compounds with Tn6 DDE FP; inhibition, % at 8.3 µM;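 active = inhibition above the mean of test compounds lying between the control limits plus 3 SD of those, cut at about 14% in these data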;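 note: 0% = median of compound wells and 100% = wells with Aha-Tn7 blocking peptide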
DDE Tn6 confirm: inhibitors of Tn6 peptide binding to fibrin DD(E), confirmation, biochemical, fluorescence polarization, human fibrin, Tn6 probe | shares compounds with Tn6 DDE FP | FP displacement of TRITC-Tn6 peptide from DD(E); 0% = per-plate median of test wells | inhibition, % at 8.3 µM | actives 10% (n = 680);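 active = inhibition above the mean of compounds lying within the control limits plus 3 SD, cut at about 16% in these data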;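 note: 100% = high control wells holding a competing inhibitor peptide at 10 µM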
mABHD4 conf: ABHD4 inhibitors, retest, confirmation, biochemical, fluorescence polarization, mouse; inhibition, % at 8.92 µM; shares compounds with ABHD4 inh; actives 55% (n = 1,800); purified mABHD4, FP-Rh probe fluorescence polarization; AID 720658, 2013;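 active = mean inhibition across replicates above the hit cutoff set in the primary screen, cut at about 30% in these data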;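 note: 0% = wild-type ABHD4 with DMSO and 100% = catalytically dead S159A mutant with DMSO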
SIAE inh conf: human SIAE inhibitors, retest, confirmation, biochemical, fluorescence polarization, FP-Rh probe, triplicate; shares compounds with SIAE inh; SIAE FP-Rh activity-based probe; inhibition, % at 9.66 µM; actives 13% (n = 2,300); AID 1117263, 2014;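 active = mean inhibition of the replicates above the hit cutoff set in the primary screen, cut at about 17% in these data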;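 note: 0% = SIAE with DMSO and probe and 100% = probe without SIAE; inhibitors lower polarization as more probe stays unbound to SIAE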
* hit, by the source's call; nt = no result given; + = active, no number. Shown are actives, neighbours in structure and some others; about 1.8% of the full set was active somewhere.

SMILES	TCR CD3 inh	DDE Tn7 FP inh	HTRA1 inh	SIAE inh	Tn6 DDE FP	ABHD4 inh	others
CC(NC(=O)OCc1ccccc1)P(=O)(Oc1ccccc1)Oc1ccccc1 (configuration not stated)	nt	-3	nt	-4	-3	-4
O=C(CN1C(=O)[C@@H](Cc2ccc(O)cc2)N=C(c2ccccc2)c2ccccc21)NC1CCCCC1	nt	8	nt	0	-2	-12
C/C(=N\NC(=O)c1ccccc1O)c1c(O)n(C2CCCCC2)c(=O)[nH]c1=O	15	4	17	-6	1	37*	mABHD4 conf=44*
CC(C)(C)NC(=O)C1CN=C(c2ccccc2)c2cc(Cl)ccc2N1C(=O)C1CCC1 (configuration not stated)	nt	2	nt	5	1	7
CC(=O)C1=C(C)OC2=C(C(=O)CCC2)[C@@]12C(=O)N(C)c1ccccc12	2	-4	nt	-1	2	-1
O=C(N/N=C/c1c(O)n(Cc2ccc(F)cc2)c(=O)[nH]c1=O)c1ccccc1	11	-1	10	-3	8	10
C=C(C=O)CC1CC(O)[C@]2(C)OC3CC4OC5C[C@]6(C)O[C@]7(C)CCC8OC9C[C@]%10(C)OC%11C(C)=CC(=O)OC%11CC%10OC9C[C@@H](C)C8OC7CC6O[C@]5(C)C/C=C\C4OC3CC2O1 (some centres not stated)	nt	7	nt	3	4	-6
COc1ccc(OC(=O)N(C)C[C@H]2OCc3cnnn3CCCC(=O)N([C@@H](C)CO)C[C@@H]2C)cc1	-3	3	nt	5	-8	3
CN(C)c1ccc(/C=C/C=C2/C(=O)NC(=O)N(c3ccccc3)C2=O)cc1	-128	2	-17	-209	23*	-178	DDE Tn6 FP ctr=10;DDE Tn6 confirm=40*
Cc1ccc2cc(C=C(C#N)C#N)c(Cl)nc2c1	-2	15*	-12	8	2	7	DDE Tn7 confirm=10;Tn7 DDE ctr=5
COc1cccc(C(=O)N2CCC3(CC2)OCCO3)c1	6	-4	-1	4	12	-3
ClCCNc1nc2ccc(Cl)cc2[nH]1	-9	14*	6	-4	3	6	DDE Tn7 confirm=-6;Tn7 DDE ctr=-8
Cc1ccc2c(c1)[C@@H]1CN(C)CC[C@@H]1N2C(=O)Nc1cccc(C(F)(F)F)c1	3	6	3	5	17*	1	DDE Tn6 FP ctr=1;DDE Tn6 confirm=-2
Cc1cccc(-n2c(O)c(C=NCCN3CCNCC3)c(=O)[nH]c2=S)c1	-6	-2	3	-8	16*	3	DDE Tn6 FP ctr=-2;DDE Tn6 confirm=-4
CC(C)C[C@H]1C(=O)N2CCC[C@H]2[C@]2(O)O[C@](NC(=O)[C@@H]3C=C4c5cccc6[nH]cc(c56)C[C@H]4N(C)C3)(C(C)C)C(=O)N12	nt	nt	42*	nt	nt	nt
CCOC(=O)C(O)(c1ccc(NC(=O)NC2CCCCC2)cc1)C(F)(F)F (configuration not stated)	4	5	-14	2	17*	-9	DDE Tn6 FP ctr=4;DDE Tn6 confirm=-8
CC(=O)c1ccc2c(c1)C1C(Cl)C(Sc3ccccc3[N+](=O)[O-])CC1C(c1ccccc1)N2 (configuration not stated)	6	-8	17	18*	-1	24
CN1C[C@H](O)[C@H]2C[C@@H]1c1ccccc1O2	0	-1	nt	-5	6	-1
CC[C@@H](CO)NC(=O)[C@@H]1C=C2c3cccc4[nH]cc(c34)C[C@H]2N(C)C1	12	16*	14	16	1	17	DDE Tn7 confirm=-1;Tn7 DDE ctr=-1
CCCCCCCSc1cc(OC)c(CCN(C)C)cc1OC	9	5	21	7	6	32*	mABHD4 conf=35*
CCOC(=O)CC[C@@H]1CC[C@]2(CCCN(Cc3cccnc3)C2)O1	nt	-3	nt	4	-4	2
C[C@]12CC[C@@H]3c4ccc(O)c(O)c4CC[C@H]3[C@@H]1CC[C@@H]2O	11	2	28	-7	-5	30*	mABHD4 conf=19
CN(C)c1ccc(C=C2C(=O)NC(=O)NC2=O)cc1	-3	-5	-1	1	-4	1
CN1CC[C@@H]2CN[C@H](c3ccccc3)C[C@@H]21	0	1	nt	2	-2	5
CNc1ccc2oc(C[C@H]3O[C@@]4(CC[C@H]3C)O[C@H]([C@H](C)C(=O)c3ccc[nH]3)[C@H](C)C[C@H]4C)nc2c1C(=O)O	0	-8	35	11	-2	30*	mABHD4 conf=19
C=CCN(CC#CCO)Cc1ccc(OC)cc1OC	nt	1	nt	2	1	1
CCN1/C(=C/C=C/C2=[N+](CC)c3ccccc3C2(C)C)C(C)(C)c2ccccc21	-83	-92	-288	+	+	+	DDE Tn6 FP ctr=-132;DDE Tn6 confirm=93*;mABHD4 conf=+;SIAE inh conf=+
Cc1cc(N2CCNC[C@H]2C)ccc1N1CC[C@H](O)C1	8	0	nt	6	7	20
COC(=O)C(O)(c1ccc(NC(=O)c2cccs2)c(C)c1)C(F)(F)F (configuration not stated)	-6	4	1	-4	-5	-10
CCCCn1c(O)c(C(CC)=Nc2ccc(C(=O)O)cc2)c(=O)[nH]c1=O	-4	15*	-3	-3	3	11	DDE Tn7 confirm=4;Tn7 DDE ctr=2
